# From ChEMBL document CHEMBL1240420, “Synthesis and biological evaluation of cinnamido linked pyrrolo[2,1-c][1,4]benzodiazepines as antimitotic agents” (Eur J Med Chem, 2010)
# What was measured:
# Format in all cases: functional
# [1] = system: OVCAR-4; test: Cytotoxicity against human OVCAR4 cells after 48 hrs by SRB assay; details: OVCAR-4, 48 h
# [2] = system: BT-549; test: Cytotoxicity against human BT549 cells after 48 hrs by SRB assay; details: BT-549, 48 h
# [3] = system: SF-268; test: Cytotoxicity against human SF268 cells after 48 hrs by SRB assay; details: SF-268, 48 h
# [4] = system: CCRF-CEM; test: Cytotoxicity against human CCRF-CEM cells after 48 hrs by SRB assay
# [5] = system: A498; test: Cytotoxicity against human A498 cells after 48 hrs by SRB assay; details: A498, 48 h
# [6] = system: SNB-19; test: Cytotoxicity against human SNB19 cells after 48 hrs by SRB assay; details: SNB-19, 48 h
# [7] = system: SF-295; test: Cytotoxicity against human SF295 cells after 48 hrs by SRB assay; details: SF-295, 48 h
# [8] = system: SK-OV-3; test: Cytotoxicity against human SKOV3 cells after 48 hrs by SRB assay; details: SK-OV-3, 48 h
# [9] = system: 786-0; test: Cytotoxicity against human 786-0 cells after 48 hrs by SRB assay; details: 786-0, 48 h
# [10] = system: SN12C; test: Cytotoxicity against human SN12C cells after 48 hrs by SRB assay
# [11] = system: IGROV-1; test: Cytotoxicity against human IGROV1 cells after 48 hrs by SRB assay; details: IGROV-1, 48 h
# [12] = system: HCC 2998; test: Cytotoxicity against human HCC2998 cells after 48 hrs by SRB assay; details: HCC 2998, 48 h
# [13] = system: HT-29; test: Cytotoxicity against human HT-29 cells after 48 hrs by SRB assay; details: HT-29, 48 h
# [14] = system: MDA-MB-231; test: Cytotoxicity against human MDA-MB-231 cells after 48 hrs by SRB assay; details: MDA-MB-231, 48 h
# [15] = system: HOP-62; test: Cytotoxicity against human HOP62 cells after 48 hrs by SRB assay; details: HOP-62, 48 h
# In short: (§1)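 Cells were grown in RPMI 1640 with 10% FBS and 2 mM L-glutamine, plated 24 h before dosing, then given continuous 48 h exposure at 0.1, 1, 10 and 100 µM in triplicate wells. Cells were fixed with cold TCA (10% final, 60 min, 4 °C), stained with 0.4% SRB in 1% acetic acid for 20 min, eluted with 10 mM Tris base, and read at 540/690 nm. GI50 was taken from [(Ti−Tz)/(C−Tz)]×100 = 50; three determinations were averaged.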
# [16] = system: SW-620; test: Cytotoxicity against human SW620 cells after 48 hrs by SRB assay; details: SW-620, 48 h
# [17] = system: T47D; test: Cytotoxicity against human T47D cells after 48 hrs by SRB assay
# [18] = system: HCT-15; test: Cytotoxicity against human HCT15 cells after 48 hrs by SRB assay; details: HCT-15, 48 h
# [19] = system: NCI-H460; test: Cytotoxicity against human NCI-H460 cells after 48 hrs by SRB assay; details: NCI-H460, 48 h
# [20] = system: MOLT-4; test: Cytotoxicity against human MOLT4 cells after 48 hrs by SRB assay; details: MOLT-4, 48 h
# [21] = system: A549; test: Cytotoxicity against human A549 cells after 48 hrs by SRB assay; details: A549, 48 h; in short: as §1
# [22] = system: OVCAR-3; test: Cytotoxicity against human OVCAR-3 cells after 48 hrs by SRB assay; details: OVCAR-3, 48 h
# [23] = system: UACC-257; test: Cytotoxicity against human UACC257 cells after 48 hrs by SRB assay; details: UACC-257, 48 h
# [24] = system: SK-MEL-28; test: Cytotoxicity against human SK-MEL-28 cells after 48 hrs by SRB assay; details: SK-MEL-28, 48 h
# [25] = system: NCI/ADR-RES; test: Cytotoxicity against human NCI/ADR-RES cells after 48 hrs by SRB assay
# [26] = system: COLO 205; test: Cytotoxicity against human COLO205 cells after 48 hrs by SRB assay; details: COLO 205, 48 h; in short: as §1
# [27] = system: M14; test: Cytotoxicity against human M14 cells after 48 hrs by SRB assay; details: M14, 48 h
# [28] = system: HL-60(TB); test: Cytotoxicity against human HL-60(TB) cells after 48 hrs by SRB assay; details: HL-60, 48 h
# [29] = system: LOX IMVI; test: Cytotoxicity against human LOXIMVI cells after 48 hrs by SRB assay
# [30] = system: SNB-75; test: Cytotoxicity against human SNB75 cells after 48 hrs by SRB assay; details: SNB-75, 48 h
# [31] = system: SK-MEL-5; test: Cytotoxicity against human SK-MEL-5 cells after 48 hrs by SRB assay; details: SK-MEL-5, 48 h
# [32] = system: U-251; test: Cytotoxicity against human U251 cells after 48 hrs by SRB assay; details: U-251, 48 h
# [33] = system: MDA-MB-468; test: Cytotoxicity against human MDA-MB-468 cells after 48 hrs by SRB assay; details: MDA-MB-468, 48 h
# [34] = system: ACHN; test: Cytotoxicity against human ACHN cells after 48 hrs by SRB assay
# [35] = system: UO-31; test: Cytotoxicity against human UO31 cells after 48 hrs by SRB assay; details: UO-31, 48 h
# [36] = system: DU-145; test: Cytotoxicity against human DU145 cells after 48 hrs by SRB assay; details: DU-145, 48 h
# [37] = Cytotoxicity against human Hs 578T cells after 48 hrs by SRB assay
# [38] = system: SK-MEL-2; test: Cytotoxicity against human SK-MEL-2 cells after 48 hrs by SRB assay; details: SK-MEL-2, 48 h
# [39] = system: HOP-92; test: Cytotoxicity against human HOP92 cells after 48 hrs by SRB assay; details: HOP-92, 48 h
# [40] = system: NCI-H322M; test: Cytotoxicity against human NCI-H322M cells after 48 hrs by SRB assay
# [41] = system: UACC-62; test: Cytotoxicity against human UACC62 cells after 48 hrs by SRB assay; details: UACC-62, 48 h
# [42] = system: OVCAR-5; test: Cytotoxicity against human OVCAR5 cells after 48 hrs by SRB assay; details: OVCAR-5, 48 h
# [43] = system: NCI-H226; test: Cytotoxicity against human NCI-H226 cells after 48 hrs by SRB assay; details: NCI-H226, 48 h
# [44] = system: MCF7; test: Cytotoxicity against human MCF7 cells after 48 hrs by SRB assay; details: MCF7, 48 h; in short: as §1
# [45] = system: SF-539; test: Cytotoxicity against human SF539 cells after 48 hrs by SRB assay; details: SF-539, 48 h
# [46] = system: PC-3; test: Cytotoxicity against human PC3 cells after 48 hrs by SRB assay; details: PC-3, 48 h; in short: as §1
# [47] = system: HCT-116; test: Cytotoxicity against human HCT116 cells after 48 hrs by SRB assay; details: HCT-116, 48 h
# [48] = system: NCI-H522; test: Cytotoxicity against human NCI-H522 cells after 48 hrs by SRB assay; details: NCI-H522, 48 h
# [49] = system: RXF 393; test: Cytotoxicity against human […] cells after 48 hrs by SRB assay; details: RXF 393, 48 h
# [50] = system: OVCAR-8; test: Cytotoxicity against human OVCAR8 cells after 48 hrs by SRB assay; details: OVCAR-8, 48 h
# [51] = system: MDA-MB-435; test: Cytotoxicity against human MDA-MB-435 cells after 48 hrs by SRB assay; details: MDA-MB-435, 48 h
# [52] = system: EKVX; test: Cytotoxicity against human EKVX cells after 48 hrs by SRB assay
# [53] = system: CAKI-1; test: Cytotoxicity against human Caki1 cells after 48 hrs by SRB assay; details: CAKI-1, 48 h
# [54] = system: K562; test: Cytotoxicity against human K562 cells after 48 hrs by SRB assay; details: K562, 48 h
# [55] = system: Malme-3M; test: Cytotoxicity against human MALME-3M cells after 48 hrs by SRB assay
# [56] = system: NCI-H23; test: Cytotoxicity against human NCI-H23 cells after 48 hrs by SRB assay; details: NCI-H23, 48 h
# [57] = system: TK-10; test: Cytotoxicity against human TK10 cells after 48 hrs by SRB assay; details: TK-10, 48 h
# [58] = system: SR; test: Cytotoxicity against human SR cells after 48 hrs by SRB assay
# [59] = system: KM12; test: Cytotoxicity against human KM12 cells after 48 hrs by SRB assay; details: KM12, 48 h
smiles,measurement,setting,value
COc1cc(/C=C/C(=O)N2CCN(C(=O)c3cc(OC)c(OC)c(OC)c3)CC2)ccc1OCCCOc1cc2c(cc1OC)C(=O)N1CCC[C@H]1C=N2,GI50,[1],1.07 µM
same,GI50,[2],0.15 µM
same,GI50,[3],0.24 µM
same,GI50,[4],0.08 µM
same,GI50,[5],0.19 µM
same,GI50,[6],0.38 µM
same,GI50,[7],0.31 µM
same,GI50,[8],0.61 µM
same,GI50,[9],0.27 µM
same,GI50,[10],0.27 µM
same,GI50,[11],0.24 µM
same,GI50,[12],0.24 µM
same,GI50,[13],0.26 µM
same,GI50,[14],0.23 µM
same,GI50,[15],0.23 µM
same,GI50,[16],0.17 µM
same,GI50,[17],0.23 µM
same,GI50,[18],2.98 µM
same,GI50,[19],0.24 µM
same,GI50,[20],0.23 µM
same,GI50,[21],1.89 µM
same,GI50,[22],0.21 µM
same,GI50,[23],0.35 µM
same,GI50,[24],0.2 µM
same,GI50,[25],8.91 µM
same,GI50,[26],0.19 µM
same,GI50,[27],0.32 µM
same,GI50,[28],0.18 µM
same,GI50,[29],0.24 µM
same,GI50,[30],0.21 µM
same,GI50,[31],0.19 µM
same,GI50,[32],0.18 µM
same,GI50,[33],0.07 µM
same,GI50,[34],2.54 µM
same,GI50,[35],2.59 µM
same,GI50,[36],0.33 µM
same,GI50,[37],0.23 µM
same,GI50,[38],0.26 µM
same,GI50,[39],0.49 µM
same,GI50,[40],0.34 µM
same,GI50,[41],0.16 µM
same,GI50,[42],0.29 µM
same,GI50,[43],0.31 µM
same,GI50,[44],0.08 µM
same,GI50,[45],0.24 µM
same,GI50,[46],0.73 µM
same,GI50,[47],0.17 µM
same,GI50,[48],0.06 µM
same,GI50,[49],0.54 µM
same,GI50,[50],0.45 µM
same,GI50,[51],0.18 µM
same,GI50,[52],0.72 µM
same,GI50,[53],2.11 µM
same,GI50,[54],0.69 µM
same,GI50,[55],0.17 µM
same,GI50,[56],0.26 µM
same,GI50,[57],0.29 µM
same,GI50,[58],0.28 µM
same,GI50,[59],0.21 µM
